Data as given in ChEMBL document CHEMBL4402551 (Eur J Med Chem, 2020).
Activity calls are given as the source filed them. The calls are words filed in the database; no cut-off is given here.

Experiments:
[1] = Inhibition of Influenza A virus (A/Duck/Guangdong/674/2014(H5N6)) Neuraminidase N6 preincubated for 10 mins followed by MUNANA substrate addition and measured after 40 mins by fluorescence method
[2] = Cytotoxicity against CEF after 48 hrs by CCK8 assay; parameters: species or system Gallus gallus; conditions: chicken, CEF cells
Summary of the method: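 Uninfected chicken embryo fibroblasts are given compound, serially diluted 3-fold in DMEM with 1% FBS from a DMSO stock, at 37 °C and 5% CO2 for 48 h. Viability is read as A450 after 90 min with CCK-8 at 37 °C. CC50 is derived as for EC50.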

Influenza A virus [3] = test: Antiviral activity against Influenza A virus (A/goose/Guangdong/SH7/2013(H5N1)) infected in chicken embryo fibroblasts assessed as protection against virus-induced cytopathic effect incubated for 48 hrs by CCK8 assay; assay type: functional, organism-based
Influenza A virus [4] = test: Antiviral activity against Influenza A virus (A/Duck/Guangdong/674/2014(H5N6)) infected in chicken embryo fibroblasts assessed as protection against virus-induced cytopathic effect incubated for 48 hrs by CCK8 assay; assay type: functional, organism-based
Influenza A virus [5] = test: Antiviral activity against Influenza A virus (A/Chicken/Hebei/LZF/2014(H5N2)) infected in chicken embryo fibroblasts assessed as protection against virus-induced cytopathic effect incubated for 48 hrs by CCK8 assay; assay type: functional, organism-based
Influenza A virus [6] = test: Antiviral activity against Influenza A virus (A/Chicken/Hebei/LZF/2014(H5N2)) infected in chicken embryonated eggs assessed as chicken embryo survival at 10 mM incubated with virus for 1 hr followed by inoculation and measured after 72 hrs relative to control; assay type: functional
Influenza A virus [7] = test: Antiviral activity against Influenza A virus (A/Chicken/China/415/2013 (H9N2)) infected in chicken embryonated eggs assessed as chicken embryo survival at 10 to 0.625 mM incubated with virus for 1 hr followed by inoculation and measured after 72 hrs relative to control; assay type: functional
Influenza A virus [8] = test: Antiviral activity against Influenza A virus (A/Chicken/Hebei/LZF/2014(H5N2)) infected in chicken embryonated eggs assessed as protection against virus-induced chicken embryo death at 2.5 to 0.156 mM incubated with virus for 1 hr followed by inoculation and measured after 72 hrs; assay type: functional, organism-based
Influenza A virus [9] = test: Antiviral activity against Influenza A virus (A/Chicken/China/415/2013 (H9N2)) infected in chicken embryonated eggs assessed as chicken embryo survival at 10 to 0.156 mM incubated with virus for 1 hr followed by inoculation and measured after 72 hrs relative to control; assay type: functional

Row | SMILES | IC50 [1] [µM] | further results
1 | CCC(CC)O[C@@H]1C=C(C(=O)NCc2cn(CSc3ccccc3)nn2)C[C@H](N)[C@H]1NC(C)=O | 4.59 | –
2 | CCC(CC)O[C@@H]1C=C(C(=O)NCc2cn(Cc3ccc(-c4ccccc4)cc3)nn2)C[C@H](N)[C@H]1NC(C)=O | 2.2 | –
3 | CCC(CC)O[C@@H]1C=C(C(=O)NCc2cn(CC(=O)N3CCOCC3)nn2)C[C@H](N)[C@H]1NC(C)=O | 0.79 | CC50 at 48 h [2]: > 1000 µM; EC50 (Influenza A virus [3]): 3.1 µM; EC50 (Influenza A virus [4]): 3.78 µM; EC50 (Influenza A virus [5]): 1 µM
4 | CCC(CC)O[C@@H]1C=C(C(=O)NCc2cn(Cc3ccc([N+](=O)[O-])cc3)nn2)C[C@H](N)[C@H]1NC(C)=O | 1.17 | –
5 | CCC(CC)O[C@@H]1C=C(C(=O)O)C[C@H](N)[C@H]1NC(C)=O [OSELTAMIVIR CARBOXYLATE] | 0.018 | CC50 at 48 h [2]: > 1000 µM; EC50 (Influenza A virus [3]): 0.22 µM; EC50 (Influenza A virus [4]): 0.43 µM; EC50 (Influenza A virus [5]): 0.18 µM; Activity (Influenza A virus [6]): 80%; Activity (Influenza A virus [7]): >80%; Activity (Influenza A virus [8]): inactive
6 | CCC(CC)O[C@@H]1C=C(C(=O)NCc2cn(CCc3ccc(Br)cc3)nn2)C[C@H](N)[C@H]1NC(C)=O | 6.34 | –
7 | CCC(CC)O[C@@H]1C=C(C(=O)NCc2cn(Cc3ccc(F)cc3)nn2)C[C@H](N)[C@H]1NC(C)=O | 3.2 | –
8 | CCC(CC)O[C@@H]1C=C(C(=O)NC(C)(C)c2cn([C@H]3C[C@H](n4cc(C)c(=O)[nH]c4=O)O[C@@H]3CO)nn2)C[C@H](N)[C@H]1NC(C)=O | 0.58 | CC50 at 48 h [2]: > 1000 µM; EC50 (Influenza A virus [3]): 6.28 µM; EC50 (Influenza A virus [4]): > 20 µM; EC50 (Influenza A virus [5]): 0.53 µM
9 | CCC(CC)O[C@@H]1C=C(C(=O)NCc2cn(Cc3ccccc3Cl)nn2)C[C@H](N)[C@H]1NC(C)=O | 0.13 | CC50 at 48 h [2]: > 1000 µM; EC50 (Influenza A virus [3]): 3.32 µM; EC50 (Influenza A virus [4]): 8.6 µM; EC50 (Influenza A virus [5]): 0.47 µM
10 | CCC(CC)O[C@@H]1C=C(C(=O)NCc2cn(Cc3ccccc3Br)nn2)C[C@H](N)[C@H]1NC(C)=O | > 10 | –
11 | CCC(CC)O[C@@H]1C=C(C(=O)NC(C)(C)c2cn(Cc3ccc(Br)cc3)nn2)C[C@H](N)[C@H]1NC(C)=O | > 10 | –
12 | CCC(CC)O[C@@H]1C=C(C(=O)NCc2cn(Cc3cccc([N+](=O)[O-])c3)nn2)C[C@H](N)[C@H]1NC(C)=O | 2.85 | –
13 | CCC(CC)O[C@@H]1C=C(C(=O)NCc2cn(CC(=O)N3CCCC3)nn2)C[C@H](N)[C@H]1NC(C)=O | 1.4 | –
14 | CCC(CC)O[C@@H]1C=C(C(=O)NCc2cn(Cc3cccc(F)c3)nn2)C[C@H](N)[C@H]1NC(C)=O | 2 | –
15 | CCC(CC)O[C@@H]1C=C(C(=O)NCCc2cn(Cc3ccc([N+](=O)[O-])cc3)nn2)C[C@H](N)[C@H]1NC(C)=O | 7.6 | –
16 | CCC(CC)O[C@@H]1C=C(C(=O)NCc2cn(Cc3ccccc3)nn2)C[C@H](N)[C@H]1NC(C)=O | 1 | –
17 | CCC(CC)O[C@@H]1C=C(C(=O)NCc2cn(C3CCCCC3)nn2)C[C@H](N)[C@H]1NC(C)=O | 2.01 | –
18 | CCC(CC)O[C@@H]1C=C(C(=O)NCc2cn(Cc3cccc(Cl)c3)nn2)C[C@H](N)[C@H]1NC(C)=O | 2.56 | –
19 | CCC(CC)O[C@@H]1C=C(C(=O)NCc2cn([C@H]3C[C@H](n4cc(C)c(=O)[nH]c4=O)O[C@@H]3CO)nn2)C[C@H](N)[C@H]1NC(C)=O | 0.29 | –
20 | CCC(CC)O[C@@H]1C=C(C(=O)NC(C)(C)c2cn(Cc3ccc([N+](=O)[O-])cc3)nn2)C[C@H](N)[C@H]1NC(C)=O | > 10 | –
21 | CCC(CC)O[C@@H]1C=C(C(=O)NCc2cn(Cc3ccc(C)cc3)nn2)C[C@H](N)[C@H]1NC(C)=O | 5.5 | –
22 | CCC(CC)O[C@@H]1C=C(C(=O)NCc2cn(Cc3ccc(Br)cc3)nn2)C[C@H](N)[C@H]1NC(C)=O | 0.16 | CC50 at 48 h [2]: > 1000 µM; EC50 (Influenza A virus [3]): 2.45 µM; EC50 (Influenza A virus [4]): 2.8 µM; EC50 (Influenza A virus [5]): 0.43 µM; Activity (Influenza A virus [6]): 20%; Activity (Influenza A virus [9]): >80%; Activity (Influenza A virus [8]): inactive
23 | CCC(CC)O[C@@H]1C=C(C(=O)NCc2cn(Cc3ccc(Cl)c(F)c3)nn2)C[C@H](N)[C@H]1NC(C)=O | 2.8 | –
24 | CCC(CC)O[C@@H]1C=C(C(=O)NCCc2cn(Cc3ccc(Br)cc3)nn2)C[C@H](N)[C@H]1NC(C)=O | > 10 | –
25 | CCC(CC)O[C@@H]1C=C(C(=O)NCc2cn(CCc3ccccc3)nn2)C[C@H](N)[C@H]1NC(C)=O | 0.57 | –
26 | CCC(CC)O[C@@H]1C=C(C(=O)NCCc2cn([C@H]3C[C@H](n4cc(C)c(=O)[nH]c4=O)O[C@@H]3CO)nn2)C[C@H](N)[C@H]1NC(C)=O | > 10 | –
27 | CCC(CC)O[C@@H]1C=C(C(=O)NCc2cn(Cc3ccccc3[N+](=O)[O-])nn2)C[C@H](N)[C@H]1NC(C)=O | > 10 | –
